Data as given in ChEMBL document CHEMBL4334465, “SAR Studies on Aromatic Acylhydrazone-Based Inhibitors of Fungal Sphingolipid Synthesis as Next-Generation Antifungal Agents” (J Med Chem, 2019).
Converted amounts (≈) assume the structure as drawn.

Assays:
[1] = test system: Cryptococcus neoformans; assay: Antifungal activity against Cryptococcus neoformans H99 measured after 24 to 72 hrs; type: functional; settings: var grubii H99
How it was run: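 Modified CLSI broth microdilution with inoculum per M27A3. Compounds were serially diluted 32 to 0.03 μg/mL. Media: C. neoformans in HEPES-buffered YNB without amino acids (pH 7.0, 2% glucose); Candida strains in YNB without ammonium sulfate or amino acids plus 1% asparagine (pH 7.0, 2% glucose); A. fumigatus in RPMI (pH 7.0, 2% glucose).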

[2] = test system: Cryptococcus neoformans; assay: Fungicidal activity against Cryptococcus neoformans H99 measured after 48 hrs by time-kill assay; type: functional, var grubii H99
How it was run: (§1)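 Overnight C. neoformans washed in PBS and resuspended in HEPES-buffered YNB, pH 7.4. 2 × 10⁴ cells exposed to a range of drug concentrations in 10 mL with 0.5% DMSO final, at 37°C, 5% CO₂, shaking at 200 rpm. Aliquots sampled over 96 h, diluted and plated on YPD; CFU counted after 48 h at 30°C.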

[3] = test system: A549; assay: Cytotoxicity against human A549 cells after 24 to 48 hrs by MTT assay; type: functional; settings: read-out: LD50 (the source's name)
How it was run: (§2)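 A549 and HepG2 kept in DMEM with 10% FBS and 1% pen-strep. At passage 7, seeded at 10⁵ cells/well and allowed to adhere 14 h. Compound added at 0.03–128 μg/mL, untreated wells as controls. Incubation 37°C, 5% CO₂ for 24 or 48 h. MTT (5 mg/mL in PBS) added for 4 h, formazan dissolved in DMSO, OD570.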

[4] = test system: HepG2; assay: Cytotoxicity against human HepG2 cells after 24 to 48 hrs by MTT assay; type: functional; settings: read-out: LD50 (the source's name); how it was run: as §2
[5] = Selectivity index, ratio of LD50 for human A549 cells to MIC80 for Cryptococcus neoformans H99; type: toxicity; settings: read-out: Selectivity Index
How it was run: (§3)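 SI = LD₅₀/MIC₈₀. Cytotoxicity: A549 or HepG2 cells (DMEM, 10% FBS, passage 7, 10⁵ cells/well) adhered 14 h, then exposed to 0.03–128 μg/mL for 24 or 48 h at 37°C, 5% CO₂; MTT 4 h, formazan dissolved in DMSO, read at 570 nm. MIC₈₀ against C. neoformans from broth microdilution in HEPES-buffered YNB, pH 7.0.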

[6] = Selectivity index, ratio of LD50 for human HepG2 cells to MIC80 for Cryptococcus neoformans H99; type: toxicity; settings: read-out: Selectivity Index; how it was run: as §3
[7] = test system: Cryptococcus neoformans; assay: Fungicidal activity against Cryptococcus neoformans H99 measured after 24 hrs by time-kill assay; type: functional, var grubii H99; how it was run: as §1

Row | Compound | MIC80 [1] | MFC100 [2] | CC50 [3] | CC50 [4] | selectivity ratio [5] | selectivity ratio [6] | MFC100 [7]
1 | Cc1ccc(O)c(/C=N/NC(=O)c2cc(Br)ccc2Br)c1 | 1 mg/L (≈ 2.43 µM) | 0.5 mg/L (≈ 1.21 µM) | 32 mg/L (≈ 77.7 µM) | 32 mg/L (≈ 77.7 µM) | 32 | 32 | –
2 | Cc1ccccc1C(=O)N/N=C/c1cc(C(F)(F)F)ccc1O | 8 mg/L (≈ 24.8 µM) | – | – | – | – | – | –
3 | O=C(N/N=C/c1cc(Br)cc(Br)c1O)c1cccc(C(=O)N/N=C/c2cc(Br)cc(Br)c2O)c1 | > 16 mg/L | – | – | – | – | – | –
4 | O=C(N/N=C/c1ccc(Br)cc1O)c1ccc(OC(F)F)cc1 | 0.12 mg/L (≈ 0.312 µM) | – | 32 mg/L (≈ 83.1 µM) | 32 mg/L (≈ 83.1 µM) | 267 | 267 | 1 mg/L (≈ 2.6 µM)
5 | C/C(=N\NC(=O)c1ccc(Br)cc1Br)c1cc(Br)cc(Br)c1O | > 16 mg/L | – | – | – | – | – | –
6 | Nc1ccc(C(=O)N/N=C/c2ccc(Br)cc2O)cc1 | 4 mg/L (≈ 12 µM) | – | – | – | – | – | –
7 | O=C(N/N=C/c1cc(OC(F)(F)F)ccc1O)c1ccc(Br)cc1Br | 0.25 mg/L (≈ 0.519 µM) | – | 32 mg/L (≈ 66.4 µM) | 64 mg/L (≈ 133 µM) | 128 | 256 | 2 mg/L (≈ 4.15 µM)
8 | Cc1ccc(O)c(/C=N/NC(=O)c2cc(Br)cc(Br)c2O)c1 | 0.25 mg/L (≈ 0.584 µM) | – | 4 mg/L (≈ 9.34 µM) | 8 mg/L (≈ 18.7 µM) | 16 | 32 | 0.25 mg/L (≈ 0.584 µM)
9 | C/C(=N\NC(=O)c1cc(Br)ccc1Br)c1cc(Br)ccc1O | > 16 mg/L | – | – | – | – | – | –
10 | CC(=O)Nc1ccc(C(=O)N/N=C/c2ccc(Br)cc2O)cc1 | > 16 mg/L | – | – | – | – | – | –
11 | C/C(=N\NC(=O)c1ccc(Br)cc1Br)c1cc(Br)ccc1O | > 16 mg/L | – | – | – | – | – | –
12 | O=C(N/N=C/c1c(O)ccc2ccccc12)c1cc(Br)ccc1Br | 0.25 mg/L (≈ 0.558 µM) | – | 32 mg/L (≈ 71.4 µM) | 16 mg/L (≈ 35.7 µM) | 128 | 64 | 0.25 mg/L (≈ 0.558 µM)
13 | O=C(N/N=C/c1cc(F)ccc1O)c1cc(Br)ccc1Br | > 16 mg/L | – | – | – | – | – | –
14 | O=C(N/N=C/c1cc(Br)ccc1O)c1cccc(C(=O)N/N=C/c2cc(Br)ccc2O)c1 | > 16 mg/L | – | – | – | – | – | –
15 | N#Cc1ccc(O)c(/C=N/NC(=O)c2ccc(Br)cc2Br)c1 | 8 mg/L (≈ 18.9 µM) | – | – | – | – | – | –
16 | O=C(N/N=C/c1cc(Br)ccc1O)c1cccc(OC(F)F)c1 | 0.12 mg/L (≈ 0.312 µM) | – | 8 mg/L (≈ 20.8 µM) | 64 mg/L (≈ 166 µM) | 66.6 | 533 | 1 mg/L (≈ 2.6 µM)
17 | O=C(N/N=C/c1cc(Br)cc(Br)c1O)c1cc(Br)cc(Br)c1 | > 16 mg/L | – | – | – | – | – | –
18 | Cc1ccc(O)c(/C=N/NC(=O)c2cc(Br)ccc2O)c1 | 0.25 mg/L (≈ 0.716 µM) | – | 16 mg/L (≈ 45.8 µM) | 16 mg/L (≈ 45.8 µM) | 64 | 64 | 0.5 mg/L (≈ 1.43 µM)
19 | Cc1ccc(O)c(/C=N/NC(=O)c2cccc(Br)c2Br)c1 | > 16 mg/L | – | – | – | – | – | –

Row | Compound | MIC80 [1] | MFC100 [2] | CC50 [3] | CC50 [4] | selectivity ratio [5] | selectivity ratio [6] | MFC100 [7]
20 | O=C(N/N=C/c1cc(Cl)cc(Cl)c1O)c1cc(Br)cc(Br)c1 | 0.5 mg/L (≈ 1.07 µM) | – | 64 mg/L (≈ 137 µM) | 64 mg/L (≈ 137 µM) | 128 | 128 | 0.5 mg/L (≈ 1.07 µM)
21 | O=C(c1ccc(Br)cc1)n1ccc(-c2cc(Br)cc(Br)c2O)n1 | > 16 mg/L | – | – | – | – | – | –
22 | O=C(N/N=C/c1c(O)ccc2ccccc12)c1cc(Br)cc(Br)c1 | 0.25 mg/L (≈ 0.558 µM) | – | 2 mg/L (≈ 4.46 µM) | 4 mg/L (≈ 8.93 µM) | 8 | 16 | 0.5 mg/L (≈ 1.12 µM)
23 | CN(C)c1ccc(C(=O)N/N=C/c2c(O)ccc3ccccc23)cc1 | 0.5 mg/L (≈ 1.5 µM) | – | 32 mg/L (≈ 96 µM) | 16 mg/L (≈ 48 µM) | 64 | – | 2 mg/L (≈ 6 µM)
24 | O=C(N/N=C/c1cc(Cl)ccc1O)c1cc(Br)ccc1Br | 0.25 mg/L (≈ 0.578 µM) | – | 59 mg/L (≈ 136 µM) | 32 mg/L (≈ 74 µM) | 236 | 128 | 0.25 mg/L (≈ 0.578 µM)
25 | O=C(N/N=C/c1cc(Br)cc(Br)c1O)c1ccc(F)cc1 | 0.12 mg/L (≈ 0.288 µM) | – | 32 mg/L (≈ 76.9 µM) | 32 mg/L (≈ 76.9 µM) | 267 | 267 | 0.25 mg/L (≈ 0.601 µM)
26 | O=C(N/N=C/c1cc(Br)cc(Br)c1O)c1cccc(C(F)(F)F)c1 | 2 mg/L (≈ 4.29 µM) | – | – | – | – | – | –
27 | C/C(=N\NC(=O)c1cc(Br)ccc1Br)c1cc(Br)cc(Br)c1O | > 16 mg/L | – | – | – | – | – | –
28 | CN(/N=C/c1cc(Br)cc(Br)c1O)C(=O)c1ccc(Br)cc1 | > 16 mg/L | – | – | – | – | – | –
29 | O=C(N/N=C/c1cc(Cl)cc(Cl)c1O)c1cc(Br)ccc1Br | 0.5 mg/L (≈ 1.07 µM) | – | 32 mg/L (≈ 68.5 µM) | 32 mg/L (≈ 68.5 µM) | 64 | 64 | 0.25 mg/L (≈ 0.535 µM)
30 | Cc1ccc(O)c(/C=N/NC(=O)c2cc(Br)cc(Br)c2)c1 | 0.5 mg/L (≈ 1.21 µM) | – | 32 mg/L (≈ 77.7 µM) | 16 mg/L (≈ 38.8 µM) | 64 | 32 | 1 mg/L (≈ 2.43 µM)
31 | Cc1ccc(O)c(/C=N/NC(=O)c2ccc(Br)cc2Br)c1 | 1 mg/L (≈ 2.43 µM) | – | 32 mg/L (≈ 77.7 µM) | 16 mg/L (≈ 38.8 µM) | 32 | 16 | 2 mg/L (≈ 4.85 µM)
32 | CN(C)c1ccc(C(=O)N/N=C/c2cc(Br)ccc2O)cc1 | > 16 mg/L | – | – | – | – | – | –
33 | O=C(N/N=C/c1ccc(Br)cc1O)c1cccc(Br)c1Br | > 16 mg/L | – | – | – | – | – | –
34 | Cc1ccccc1-c1nnc(-c2cc(Br)ccc2O)o1 | > 16 mg/L | – | – | – | – | – | –
35 | O=C(N/N=C/c1cc(Br)cc(Br)c1O)c1ccc(CF)cc1 | 0.5 mg/L (≈ 1.16 µM) | – | 16 mg/L (≈ 37.2 µM) | 16 mg/L (≈ 37.2 µM) | 32 | 32 | 0.5 mg/L (≈ 1.16 µM)
36 | O=C(N/N=C/c1cc(Br)cc(Br)c1O)c1cccc(OC(F)(F)F)c1 | 4 mg/L (≈ 8.3 µM) | – | – | – | – | – | –
37 | Cc1ccccc1C(=O)N/N=C/c1cc(C#N)ccc1O | 4 mg/L (≈ 14.3 µM) | – | – | – | – | – | –
38 | O=C(N/N=C/c1c(O)ccc2ccccc12)c1cccc(Br)c1Br | > 16 mg/L | – | – | – | – | – | –
